ChEMBL document CHEMBL4330160, “Prenylated Indole Diterpene Alkaloids from a Mine-Soil-Derived Tolypocladium sp” (J Nat Prod, 2019)
In brackets after ≈: the same amount, converted by molar mass. Activity calls are given as the source filed them. The calls are words filed in the database; no cut-off is given here.

What was measured:
[1] = test system: Alternaria sp. 'fragaria'; assay: Antifungal activity against Alternaria fragaria after 3 to 7 days by microbroth dilution method; assay type: functional
Method in brief: (§1)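 Microbroth dilution with fungal cultures at 10^4 mycelia fragments/mL. Test samples and ketoconazole were 1 mg/mL DMSO stocks. 180 μL culture plus 20 μL stock in the first well gave 100 μg/mL final, followed by serial dilution. Run in triplicate, incubated at 28 °C for 3−7 days, and MIC determined.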

[2] = test system: Corynespora cassiicola; assay: Antifungal activity against Corynespora cassiicola after 3 to 7 days by microbroth dilution method; assay type: functional
Method in brief: (§2)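 Microbroth dilution with fungal inoculum at 10^4 mycelial fragments/mL. Stock solutions were 1 mg/mL in DMSO. 20 μL stock was added to 180 μL culture, giving a top final concentration of 100 μg/mL, then serially diluted, in triplicate. Plates were held at 28 °C for 3–7 days and read for MIC; ketoconazole was the positive control.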

[3] = test system: Alternaria alternata; assay: Antifungal activity against Alternaria alternata after 3 to 7 days by microbroth dilution method; assay type: functional; method in brief: as §2
[4] = test system: Botrytis cinerea; assay: Antifungal activity against Botrytis cinerea Pers. after 3 to 7 days by microbroth dilution method; assay type: functional; method in brief: as §2
[5] = Antifungal activity against Cercospora personata after 3 to 7 days by microbroth dilution method; assay type: functional; conditions: Nothopassalora personata; method in brief: as §2
[6] = test system: Verticillium dahliae; assay: Antifungal activity against Verticillium dahliae Kleb after 3 to 7 days by microbroth dilution method; assay type: functional; method in brief: as §2
[7] = test system: Sclerotinia sclerotiorum; assay: Antifungal activity against Sclerotinia sclerotiorum after 3 to 7 days by microbroth dilution method; assay type: functional; method in brief: as §2
[8] = test system: Bacillus cereus; assay: Antibacterial activity against Bacillus cereus after 3 to 7 days by broth dilution assay; assay type: functional
[9] = test system: Staphylococcus aureus; assay: Antibacterial activity against Methicillin-resistant Staphylococcus aureus after 3 to 7 days by broth dilution assay; assay type: functional
Method in brief: (§3)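 Modified broth dilution with bacterial suspensions at 10^6 CFU/mL. Test and ciprofloxacin control stocks were 1 mg/mL in DMSO. Serial dilution and MIC read-out followed the antifungal microdilution procedure.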

[10] = test system: Micrococcus luteus; assay: Antibacterial activity against Micrococcus lysodeikticus after 3 to 7 days by broth dilution assay; assay type: functional
[11] = test system: Salmonella paratyphi; assay: Antibacterial activity against Bacterium paratyphosum after 3 to 7 days by broth dilution assay; assay type: functional, Salmonella enterica subsp. enterica serovar Paratyphi A; conditions: Salmonella enterica; method in brief: as §3
[12] = test system: Bacillus subtilis; assay: Antibacterial activity against Bacillus subtilis after 3 to 7 days by broth dilution assay; assay type: functional
[13] = test system: Klebsiella aerogenes; assay: Antibacterial activity against Enterobacter aerogenes after 3 to 7 days by broth dilution assay; assay type: functional
[14] = test system: Fusarium oxysporum; assay: Antifungal activity against Fusarium oxysporum Schlecht after 3 to 7 days by microbroth dilution method; assay type: functional, organism-based; method in brief: as §1
[15] = test system: Alternaria solani; assay: Antifungal activity against Alternaria solani Sorauer after 3 to 7 days by microbroth dilution method; assay type: functional, organism-based; method in brief: as §1
[16] = test system: Rhizoctonia solani; assay: Antifungal activity against Rhizoctonia solani after 3 to 7 days by microbroth dilution method; assay type: functional, organism-based; method in brief: as §1
[17] = test system: A549; assay: Cytotoxicity against human A549 cells after 48 hrs by CCK8 assay; assay type: functional, cell-based; conditions: A549, 48 h
Method in brief: (§4)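 Cells grown in DMEM with 10% FBS at 37 °C, 5% CO2. Seeded at 5000 cells/well and left 16 h, then exposed to a range of concentrations in growth medium for 48 h. Viability read by CCK-8 absorbance as percent of untreated control. IC50 taken from a sigmoidal curve; camptothecin was the positive control.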

[18] = test system: Huh-7; assay: Cytotoxicity against human HuH7 cells after 48 hrs by CCK8 assay; assay type: functional, cell-based; conditions: Huh-7, 48 h; method in brief: as §4
[19] = test system: LN-229; assay: Cytotoxicity against human LN229 cells after 48 hrs by CCK8 assay; assay type: functional, cell-based; conditions: LN-229, 48 h; method in brief: as §4
[20] = Cytotoxicity against human MGC cells after 48 hrs by CCK8 assay; assay type: functional, cell-based; method in brief: as §4
[21] = test system: MHCC97H; assay: Cytotoxicity against human MHCC97H cells after 48 hrs by CCK8 assay; assay type: functional, cell-based
Method in brief: (§5)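 Cultured in DMEM with 10% FBS at 37 °C under 5% CO2. After a 16 h attachment, cells were treated with varying concentrations for 48 h. CCK-8 absorbance was expressed as percent of control and IC50 derived by sigmoidal curve fitting; camptothecin was the positive control.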

[22] = test system: LoVo; assay: Cytotoxicity against human LoVo cells after 48 hrs by CCK8 assay; assay type: functional, cell-based; method in brief: as §5
[23] = test system: MDA-MB-231; assay: Cytotoxicity against human MDA231 cells after 48 hrs by CCK8 assay; assay type: functional, cell-based; conditions: MDA-MB-231, 48 h
Method in brief: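 MDA231 cells kept in DMEM with 10% FBS at 37 °C, 5% CO2. Seeded at 10 000 cells/well and settled 16 h, then given graded concentrations for 48 h. Viability measured by CCK-8 absorbance relative to control cells, with IC50 from a sigmoidal fit; camptothecin served as the positive control.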

[24] = organism: Homo sapiens; assay: Cytotoxicity against human T1224 cells in patient-derived organoid model after 48 hrs by CCK8 assay; assay type: functional, cell-based
Method in brief: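 Patient-derived HCC cells (50 000) were embedded in Matrigel, set 20 min at 37 °C, then grown 6–8 days in DMEM/F12 with B27, 0.01% BSA, 2 mM glutamine, penicillin/streptomycin, 10 ng/mL FGF basic, 50 ng/mL EGF and 50 ng/mL HGF to form organoids. Medium was changed every 2 days.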

Structure (SMILES) | MIC [1] | MIC [9] | Activity [14] | Activity [15] | Activity [16] | other results
CC(=O)N1CCN(c2ccc(OCC3COC(Cn4ccnc4)(c4ccc(Cl)cc4Cl)O3)cc2)CC1 (configuration not stated) [KETOCONAZOLE] | 0.78 µg/mL (≈ 1.47 µM) | – | – | – | – | MIC [2]: 0.78 to 1.56 µg/mL (≈ 1.47 to 2.94 µM); MIC [3]: 0.78 to 1.56 µg/mL (≈ 1.47 to 2.94 µM); MIC [4]: 0.78 to 1.56 µg/mL (≈ 1.47 to 2.94 µM); MIC [5]: 0.78 to 1.56 µg/mL (≈ 1.47 to 2.94 µM); MIC [6]: 0.78 to 1.56 µg/mL (≈ 1.47 to 2.94 µM); MIC [7]: 0.78 to 1.56 µg/mL (≈ 1.47 to 2.94 µM)
O=C(O)c1cn(C2CC2)c2cc(N3CCNCC3)c(F)cc2c1=O [CIPROFLOXACIN] | – | 1.56 µg/mL (≈ 4.71 µM) | – | – | – | MIC [8]: 0.78 µg/mL (≈ 2.35 µM); MIC [10]: 0.78 to 1.56 µg/mL (≈ 2.35 to 4.71 µM); MIC [11]: 0.78 to 1.56 µg/mL (≈ 2.35 to 4.71 µM); MIC [12]: 0.78 to 1.56 µg/mL (≈ 2.35 to 4.71 µM); MIC [13]: 0.78 to 1.56 µg/mL (≈ 2.35 to 4.71 µM)
CC(C)=C[C@H]1O[C@H]2[C@H]3O[C@@]34[C@H](CC[C@@]3(C)[C@@]4(O)CC[C@H]4Cc5c([nH]c6cccc(C[C@H](O)C(C)(C)Cl)c56)[C@@]43C)O[C@@H]2C(C)(C)O1 | 6.25 to 50 µg/mL (≈ 9.76 to 78.1 µM) | – | Active | Active | Active | –
CC(C)=CCc1cccc2[nH]c3c(c12)C[C@@H]1CC[C@@]2(O)[C@@]45O[C@@H]4[C@H](O)[C@@H](C(C)(C)O)O[C@H]5CC[C@]2(C)[C@@]31C | 6.25 to 50 µg/mL (≈ 12 to 95.8 µM) | 12.5 µg/mL (≈ 24 µM) | Active | Active | Active | MIC [2]: 6.25 to 25 µg/mL (≈ 12 to 47.9 µM); MIC [3]: 6.25 to 25 µg/mL (≈ 12 to 47.9 µM); MIC [4]: 6.25 to 25 µg/mL (≈ 12 to 47.9 µM); MIC [5]: 6.25 to 25 µg/mL (≈ 12 to 47.9 µM); MIC [6]: 6.25 to 25 µg/mL (≈ 12 to 47.9 µM); MIC [7]: 6.25 to 25 µg/mL (≈ 12 to 47.9 µM); MIC [8]: 25 µg/mL (≈ 47.9 µM); IC50 [17]: 16.3 to 37.8 µM; IC50 [18]: 16.3 to 37.8 µM; IC50 [19]: 16.3 to 37.8 µM; IC50 [20]: 16.3 to 37.8 µM; IC50 [21]: 16.3 to 37.8 µM; IC50 [22]: 16.3 to 37.8 µM; IC50 [23]: 16.3 to 37.8 µM; Activity [24]: Active
CC(C)(O)[C@@H](O)Cc1cccc2[nH]c3c(c12)C[C@@H]1CC[C@@]2(O)[C@@]45O[C@@H]4[C@@H]4O[C@H]([C@H]6OC6(C)C)OC(C)(C)[C@H]4O[C@H]5CC[C@]2(C)[C@@]31C | 6.25 to 50 µg/mL (≈ 9.8 to 78.4 µM) | – | Active | Active | Active | –
CC(C)(O)[C@H]1O[C@H]2CC[C@@]3(C)[C@@](O)(CC[C@H]4Cc5c([nH]c6cc(C[C@H](O)C(C)(C)Cl)ccc56)[C@@]43C)[C@]23O[C@@H]3[C@@H]1O | 6.25 to 50 µg/mL (≈ 10.9 to 87.1 µM) | – | Active | Active | Active | –
CC(C)(O)[C@H]1O[C@H]2CC[C@@]3(C)[C@@](O)(CC[C@H]4Cc5c([nH]c6cccc(C[C@H](O)C(C)(C)Cl)c56)[C@@]43C)[C@]23O[C@@H]3[C@@H]1O | 6.25 to 50 µg/mL (≈ 10.9 to 87.1 µM) | 50 µg/mL (≈ 87.1 µM) | Active | Active | Active | –
CC(C)=C[C@H]1O[C@H]2[C@H]3O[C@@]34[C@H](CC[C@@]3(C)[C@@]4(O)CC[C@H]4Cc5c([nH]c6cc(C[C@H](O)C(C)(C)O)ccc56)[C@@]43C)O[C@@H]2C(C)(C)O1 | 6.25 to 50 µg/mL (≈ 10.1 to 80.4 µM) | – | Active | Active | Active | –
CC(C)(Cl)[C@H](O)Cc1ccc2c3c([nH]c2c1)[C@@]1(C)[C@@H](CC[C@@]2(O)[C@@]45O[C@@H]4[C@@H]4O[C@H]([C@H]6OC6(C)C)OC(C)(C)[C@H]4O[C@H]5CC[C@@]21C)C3 | 6.25 to 50 µg/mL (≈ 9.52 to 76.2 µM) | – | Active | Active | Active | –
CC[C@@]1(O)C(=O)OCc2c1cc1n(c2=O)Cc2cc3ccccc3nc2-1 [CAMPTOTHECIN] | – | – | – | – | – | IC50 [17]: 0.00032 to 0.0318 µM; IC50 [18]: 0.00032 to 0.0318 µM; IC50 [19]: 0.00032 to 0.0318 µM; IC50 [20]: 0.00032 to 0.0318 µM; IC50 [21]: 0.00032 to 0.0318 µM; IC50 [22]: 0.00032 to 0.0318 µM; IC50 [23]: 0.00032 to 0.0318 µM
CC(C)=CCc1cccc2[nH]c3c(c12)C[C@@H]1CC[C@]2(O)[C@](C)(CCC(=O)[C@@]24O[C@@H]4[C@@H]2O[C@H](C=C(C)C)OC(C)(C)[C@@H]2O)[C@@]31C | – | 12.5 to 25 µg/mL (≈ 20.7 to 41.4 µM) | Active | Active | Active | MIC [8]: 12.5 to 25 µg/mL (≈ 20.7 to 41.4 µM); MIC [10]: 12.5 to 25 µg/mL (≈ 20.7 to 41.4 µM); MIC [11]: 12.5 to 25 µg/mL (≈ 20.7 to 41.4 µM); MIC [12]: 12.5 to 25 µg/mL (≈ 20.7 to 41.4 µM); MIC [13]: 12.5 to 25 µg/mL (≈ 20.7 to 41.4 µM)
COC(C)(C)[C@@H](O)Cc1cccc2[nH]c3c(c12)C[C@@H]1CC[C@@]2(O)[C@@]45O[C@@H]4[C@H](O)[C@@H](C(C)(C)O)O[C@H]5CC[C@]2(C)[C@@]31C | 6.25 to 50 µg/mL (≈ 11 to 87.8 µM) | – | Active | Active | Active | –
CC(C)=C[C@H]1O[C@H]2[C@H]3O[C@@]34[C@H](CC[C@@]3(C)[C@@]4(O)CC[C@H]4Cc5c([nH]c6cccc(C[C@H](O)C(C)(C)O)c56)[C@@]43C)O[C@@H]2C(C)(C)O1 | 6.25 to 50 µg/mL (≈ 10.1 to 80.4 µM) | – | Active | Active | Active | –
